Where two headings read alike, the source gives them in different places.
What was measured:
Assay type in all cases: cell-based
[1] = tested on: human lung adenocarcinoma A549 cells; experiment: WST-8 cytotoxicity assay, A549 cells; conditions: for IC50: read-out: IC50 (μM) A549; for SI (selectivity index): IC50 against normal MRC-5 cells divided by IC50 against A549 cells
Procedure, shortened: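 Human lung adenocarcinoma A549 cells, kept in DMEM + 10% FBS at 37 °C, 5% CO2, seeded at 2000 cells/well, preincubated 24 h, then exposed to various concentrations for 72 h (DMSO 0.1–0.2% v/v). WST-8 (CCK-8) reagent 2 h at 37 °C, A450. Growth is sample/control absorbance. IC50 is mean ± SD of triplicates. SN-38 positive control. SI = MRC-5 IC50 / A549 IC50.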

[2] = tested on: human normal lung fibroblast MRC-5 cells; experiment: WST-8 cytotoxicity assay, normal MRC-5 cells; conditions: read-out: IC50 (μM) MRC-5
Procedure, shortened: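 Normal lung fibroblast MRC-5 cells in α-MEM without ribonucleosides/deoxyribonucleosides + 10% FBS. Seeded at 2000 cells/well, preincubated 24 h, then treated with various concentrations for 72 h (DMSO 0.1–0.2% v/v). WST-8 (CCK-8) reagent 2 h at 37 °C, A450. Growth is the ratio of sample to control absorbance. IC50 is the mean ± SD of triplicates. SN-38 positive control.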

[3] = tested on: human promyelocytic leukemia HL-60 cells; experiment: WST-8 cytotoxicity assay, HL-60 cells; conditions: read-out: IC50 (μM) HL-60
Procedure, shortened: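 HL-60 promyelocytic leukemia cells, grown in RPMI 1640 + 10% FBS at 37 °C, 5% CO2, plated at 5000 cells/well with various concentrations for 72 h (DMSO 0.1–0.2% v/v). CCK-8 (WST-8) reagent added for 2 h at 37 °C, absorbance read at 450 nm. Growth is taken as the sample/control absorbance ratio. IC50 is the mean ± SD of triplicate experiments. SN-38 positive control.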

[4] = Table 3, WST-8, 72 h, mean ± SD of triplicate experiments
[5] = Table 4, WST-8, 72 h, mean ± SD of triplicate experiments

`CC(C)=CCn1c2ccc(Cl)c(=O)c-2nc2ccccc21` [3c, 2-Chloro-5-(3-methylbut-2-en-1-yl)phenazin-1(5H)-one] was tested, and the IC50 ([1]; Homo sapiens, A549, 72 h) was 0.66 ± 0.016 µM, the “SI (selectivity index)” value ([1]; Table 4) was 1.00 and the IC50 ([2]; Homo sapiens, MRC5, 72 h) was 0.66 ± 0.041 µM. It also gave an IC50 ([3]; Homo sapiens, HL-60, 72 h) of 2.2 ± 0.07 µM.

`Cn1c2ccc(Br)c(=O)c-2nc2ccccc21` [1b, 2-Bromo-5-methylphenazin-1(5H)-one] was tested, and the IC50 ([1]; Homo sapiens, A549, 72 h) was 2.59 ± 0.056 µM, the “SI (selectivity index)” value ([1]; Table 3) was 1.30 and the IC50 ([2]; Homo sapiens, MRC5, 72 h) was 3.36 ± 0.204 µM. For the same compound, the IC50 ([3]; Homo sapiens, HL-60, 72 h) was 3.07 ± 0.08 µM.

For `Cn1c2cccc(=O)c-2nc2ccccc21` [1a, pyocyanin], the IC50 ([1]; Homo sapiens, A549, 72 h) was 5.52 ± 0.28 µM, the “SI (selectivity index)” value ([1]; Table 3) was 3.95 and the IC50 ([2]; Homo sapiens, MRC5, 72 h) was 21.8 ± 2.55 µM. The IC50 ([3]; Homo sapiens, HL-60, 72 h) was 5.82 ± 0.133 µM.

In the case of `CCc1c2c(nc3ccc(O)cc13)-c1cc3c(c(=O)n1C2)COC(=O)[C@]3(O)CC` [SN-38, reference compound], the IC50 [1, 4] is reported as 0.038 ± 0.003 µM, the IC50 [1, 5] is reported as 0.052 ± 0.003 µM and the IC50 [2, 4] is reported as < 0.1 µM. The IC50 [2, 5] was 0.092 ± 0.001 µM, the IC50 [3, 4] was < 0.05 µM and the IC50 [3, 5] was 0.056 ± 0.002 µM.
